Assay [1] relates to Rattus norvegicus. The assay can be described thus: In vivo inhibition of deoxycorticosterone acetate-induced urinary electrolyte effect in sc dosed adrenalectomized rat measured over 4 hrs. Format: functional, Urine. In outline:
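Groups of four adrenalectomized rats (150-200 g) were pretreated sc with 12 µg deoxycorticosterone acetate plus 2.5 ml isotonic saline, then dosed subcutaneously with test compound. The assay ran 4 h. MED (mg/rat) is the dose giving 50% inhibition of the DCA-induced increase in urinary Na/K ratio.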

Assay [2] has as its system Rattus norvegicus. The assay can be described thus: In vivo inhibition of deoxycorticosterone acetate-induced urinary electrolyte effect in ig dosed adrenalectomized rat measured over 4 hrs. Format: functional, Urine. In outline: (§1)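 Adrenalectomized rats (150-200 g) in groups of four each received 12 µg deoxycorticosterone acetate and 2.5 ml isotonic saline sc before intragastric test compound, with 2.4 mg/rat as the standard level. Urine was collected over 4 h. The value is the median effective dose (mg/rat) giving 50% inhibition of the DCA-induced rise in urinary Na/K ratio.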

The subject of assay [3] is Rattus norvegicus. The assay can be described thus: In vivo inhibition of deoxycorticosterone acetate-induced urinary electrolyte effect in po dosed adrenalectomized rat measured over 4 hrs. Format: functional, organism-based. The following applies: Urine. The procedure, abridged:
as §1

From ChEMBL document CHEMBL3272330, “Synthesis and antimineralocorticoid activities of some 7alpha-cyano and 7alpha-alkoxycarbonylamino steroidal spirolactones” (1976) come the findings set out here.

The source made the active and inactive calls. The rule behind the calls is not given here.

In the case of `C[C@]12CCC(=O)C=C1C[C@@H](N=C=O)[C@@H]1[C@@H]2CC[C@@]2(C)[C@H]1CC[C@@]21CCC(=O)O1`, the MED50 in assay [1] and in assay [2] was more than 2.4 mg throughout.

As to `COC(=O)N[C@@H]1CC2=CC(=O)CC[C@]2(C)[C@H]2CC[C@@]3(C)[C@@H](CC[C@@]34CCC(=O)O4)[C@H]12`, the MED50 worked out at 0.79 mg in assay [1] and 2 mg in assay [2].

As for `C[C@]12CC[C@H]3[C@@H]([C@H](C#N)CC4=CC(=O)CC[C@@H]43)[C@@H]1CC[C@@]21CCC(=O)O1`, the values for the MED50 in assay [1] and in assay [2] were 1.3 mg and more than 2.4 mg, respectively.

`C[C@]12CCC(=O)C=C1C[C@@H](C#N)[C@@H]1[C@@H]2CC[C@@]2(C)[C@H]1CC[C@@]21CCC(=O)O1`: the MED50 is on record as 0.39 mg in assay [1] and more than 2.4 mg in assay [2].

Consider `CCOC(=O)N[C@@H]1CC2=CC(=O)CC[C@]2(C)[C@H]2CC[C@@]3(C)[C@@H](CC[C@@]34CCC(=O)O4)[C@H]12`, for which the MED50 in assay [1] and in assay [2] was more than 2.4 mg in each case.

Molecule `C[C@]12CCC(=O)C=C1C[C@@H](C#N)[C@@H]1[C@@H]2CC[C@@]2(C)[C@H]1CC[C@@]2(O)CCC(=O)[O-].[K+]` registered an MED50 in assay [2] of 2.3 mg. The inhibition entry in assay [3] is “inactive”.

In the case of `C[C@]12C=CC(=O)C=C1C[C@@H](C#N)[C@@H]1[C@@H]2CC[C@@]2(C)[C@H]1CC[C@@]21CCC(=O)O1`, the MED50 in assay [1] is listed as 2.3 mg; in assay [2], more than 2.4 mg. Also, the inhibition result in assay [3] was “inactive”.
